What was measured:
Assay type in all cases: functional, cell-based
HL-60 = assay: Cytotoxicity against human HL60 cells after 48 hrs by MTT assay; conditions: HL-60, 48 h
Method in brief: (§1)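 Cells grown in RPMI-1640 or DMEM with 10% fetal bovine serum, 37 °C, 5% CO2. Seeded at 1 × 10^5 cells/mL; adherent lines attached 12 h before dosing, suspension cells (HL-60) seeded at dosing. Compound given at various concentrations in triplicate for 48 h; 10-hydroxycamptothecin positive control. MTT 4 h at 37 °C, lysis in 20% SDS-50% DMF, formazan read at 595 nm.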

SMMC-7721 = assay: Cytotoxicity against of human SMMC7721 cells after 48 hrs by MTT assay; conditions: SMMC-7721, 48 h; method in brief: as §1
A549 = assay: Cytotoxicity against human A549 cells after 48 hrs by MTT assay; conditions: A549, 48 h; method in brief: as §1
PANC-1 = assay: Cytotoxicity against human PANC1 cells after 48 hrs by MTT assay; conditions: PANC-1, 48 h; method in brief: as §1
SK-BR-3 = assay: Cytotoxicity against human SK-BR-3 cells after 48 hrs by MTT assay; conditions: SK-BR-3, 48 h; method in brief: as §1

| SMILES | IC50 (HL-60) [µM] | IC50 (SMMC-7721) [µM] | IC50 (A549) [µM] | IC50 (PANC-1) [µM] | IC50 (SK-BR-3) [µM] |
| --- | --- | --- | --- | --- | --- |
| C=C1C([C@@H](C)[C@H]2CC=C(C)C(=O)O2)=CC[C@]2(C)[C@H]1C[C@]1(O)C=C3C=CC(=O)OC(C)(C)[C@@H]3[C@H](OC(C)=O)C[C@@H]21 [LOGIPEDLACTONE J] | 2 | > 10 | > 10 | 5.3 | 2.8 |
| C=C1C([C@@H](C)[C@H]2CC=C(C)C(=O)O2)=CC[C@]2(C)[C@H]1C[C@]1(O)C=C3C=CC(=O)OC(C)(C)[C@@H]3CC[C@@H]21 [LONGIPEDLACTONE A] | 3.5 | > 10 | > 10 | > 10 | > 10 |
| C=C1C([C@@H](C)[C@H]2CC=C(C)C(=O)O2)=CC[C@]2(C)[C@H]1C[C@]1(O)[C@H]3O[C@]34C=CC(=O)OC(C)(C)[C@@H]4CC[C@@H]21 [LONGIPEDLACTONE D] | > 10 | > 10 | > 10 | > 10 | > 10 |
| C=C1C([C@@H](C)[C@H]2CC=C(C)C(=O)O2)=CC[C@]2(C)[C@H]1C[C@]1(O)C=C3C=CC(=O)OC(C)(C)[C@@H]3[C@H](O)C[C@@H]21 [LONGIPEDLACTONE F] | 2.3 | > 10 | > 10 | 8.8 | 7.4 |
| C=C1C([C@@H](C)[C@H]2CC=C(C)C(=O)O2)=CC[C@]2(C)[C@H]1C[C@]1(O)[C@H]3O[C@]34C=CC(=O)OC(C)(C)[C@@H]4[C@H](O)C[C@@H]21 [LONGIPEDLACTONE G] | > 10 | > 10 | > 10 | > 10 | > 10 |
| C=C1[C@@H]2C[C@]3(O)[C@H]4O[C@]45C=CC(=O)OC(C)(C)[C@@H]5[C@H](O)C[C@H]3[C@]2(C)CC[C@@]1(O)[C@@H](C)[C@H]1CC=C(C)C(=O)O1 [LONGIPEDLACTONE I] | > 10 | > 10 | > 10 | > 10 | > 10 |
| C=C1[C@H]([C@@H](C)[C@H]2CC=C(C)C(=O)O2)CC[C@@]2(C)[C@@H]3C[C@@H](OC(C)=O)[C@H]4C(C)(C)OC(=O)C[C@H]5OO[C@]3(C[C@@H]12)C[C@]54O [LONGIPEDLACTONE K] | > 10 | > 10 | > 10 | > 10 | > 10 |
| C=C1[C@H]([C@@H](C)[C@H]2CC=C(C)C(=O)O2)CC[C@]2(C)[C@H]1C[C@]1(O)C=C3C=CC(=O)OC(C)(C)[C@@H]3[C@H](OC(C)=O)C[C@@H]21 [LONGIPEDLACTONE L] | 7.3 | > 10 | > 10 | > 10 | > 10 |
| C=C1[C@@H]2C[C@]3(O)C=C4C=CC(=O)OC(C)(C)[C@@H]4[C@H](OC(C)=O)C[C@H]3[C@]2(C)CC[C@@]1(O)[C@@H](C)[C@H]1CC=C(C)C(=O)O1 [LONGIPEDLACTONE M] | 4.1 | > 10 | > 10 | > 10 | > 10 |
| C=C1C([C@@H](C)[C@H]2CC=C(C)C(=O)O2)=CC[C@]2(C)[C@H]1C[C@]1(O)[C@H]3O[C@]34C=CC(=O)OC(C)(C)[C@@H]4[C@H](OC(C)=O)C[C@@H]21 [LONGIPEDLACTONE N] | > 10 | > 10 | > 10 | > 10 | > 10 |
| C=C1[C@@H]2C[C@]3(O)[C@H]4O[C@]45C=CC(=O)OC(C)(C)[C@@H]5[C@H](OC(C)=O)C[C@H]3[C@]2(C)CC[C@@]1(O)[C@@H](C)[C@H]1CC=C(C)C(=O)O1 [LONGIPEDLACTONE P] | > 10 | > 10 | > 10 | > 10 | > 10 |

From ChEMBL document CHEMBL1154841, “Cytotoxic triterpene dilactones from the stems of Kadsura ananosma” (J Nat Prod, 2010)
